Experimental data taken from ChEMBL document CHEMBL3407432, “Fused heterocycles bearing bridgehead nitrogen as potent HIV-1 NNRTIs. Part 3: optimization of [1,2,4]triazolo[1,5-a]pyrimidine core via structure-based and physicochemical property-driven approaches” (Eur J Med Chem, 2015).
In brackets after ≈: the same amount, converted by molar mass. Where a name gives a salt, the structure may show the parent alone.

How the values were obtained:
[1] = Selectivity index, ratio of CC50 for mock-infected human MT4 cells to EC50 for HIV1 3B infected in human MT4 cells; assay type: toxicity, cell-based; conditions: mock-infected MT4 cells and MT4 cells infected with HIV1 3B, read-out: Ratio CC50/EC50
[2] = Selectivity index, ratio of CC50 for mock-infected human MT4 cells to EC50 for HIV1 RES056 expressing reverse transcriptase K103N + Y181C double mutant; assay type: toxicity, cell-based; conditions: read-out: Ratio CC50/EC50
[3] = tested on: Human immunodeficiency virus 1; assay: Antiviral activity against HIV1 3B infected in human MT4 cells assessed as reduction in virus-induced cytopathic effect after 5 days by MTT assay; assay type: functional, organism-based; conditions: Human immunodeficiency virus 1, 3B, MT4, 120 h
In short: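 MT-4 cells at 6 × 10⁵ cells/mL infected with HIV-1 IIIB stock at 100-300 CCID50. Test compounds added as serial five-fold dilutions in triplicate wells. Viability of infected cells read spectrophotometrically by MTT 5 days after infection. Values are the mean ± SD of at least two parallel tests.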

[4] = tested on: Human immunodeficiency virus 1; assay: Antiviral activity against HIV1 RES056 expressing reverse transcriptase K103N + Y181C double mutant infected in human MT4 cells assessed as reduction in virus-induced cytopathic effect after 5 days by MTT assay; assay type: functional, organism-based; conditions: Human immunodeficiency virus 1, RES056, MT4, 120 h
In short: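 MT-4 cells resuspended at 6 × 10⁵ cells/mL, infected with HIV-1 RES056 stock at 100–300 CCID50, compound in serial five-fold dilutions in triplicate wells alongside mock-infected wells. Viability read by MTT after 5 days.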

[5] = target: Human immunodeficiency virus type 1 reverse transcriptase (Human immunodeficiency virus 1, UniProt Q72547); assay: Inhibition of HIV1 reverse transcriptase assessed as reduction in biotin-labeled dUTP incorporation into DNA after 1 hr using poly(A) x oligo(dT)15 template/primer hybrid, digoxigenin and biotin-labeled nucleotides
In short: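 Recombinant HIV-1 RT, colorimetric ELISA kit. Poly(A)·oligo(dT)15 template/primer with biotin- and DIG-labelled dNTPs in lysis buffer ± inhibitor, 1 h at 37 °C. Serial five-fold dilutions tested. IC50 is the concentration halving labelled dUTP incorporation.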

[6] = Solubility in water at pH 7.0 after 2 hrs by HPLC-UV method; assay type: physicochemical
In short: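 DMSO stock spiked into purified water to 1% final DMSO. Shaken 2 h at 3000 rpm at room temperature, left 1 h, then filtered through a 0.22 membrane. Filtrate quantified by HPLC-UV on a C18 column (150 × 4.6 mm) with MeOH/water 85/15 at 1.0 mL/min. Measured at pH 7, in duplicate.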

[7] = Lipophilicity, log P of the compound at pH 7.0 by HPLC method; assay type: physicochemical; conditions: buffer
In short: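 Log P measured at pH 7 by HPLC, in duplicate.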

| SMILES | selectivity ratio [1] | selectivity ratio [2] | EC50 [3] [µM] | EC50 [4] [µM] | IC50 [5] [µM] | solubility at 2 h [6] [mg/mL] | logP [7] |
| --- | --- | --- | --- | --- | --- | --- | --- |
| Cc1cc(C)c(Oc2cc(NC3CCN(CC4CCCCC4)CC3)nc3ncnn23)c(C)c1 | 50 | < 1 | 0.245 | > 13 | – | – | – |
| Cc1cc(C)c(Oc2cc(NC3CCN(Cc4ccncc4)CC3)nc3ncnn23)c(C)c1 | 2650 | 7 | 0.017 | 6.4 | – | – | – |
| Cc1cc(C)c(Oc2cc(NC3CCN(Cc4ccccc4)CC3)nc3ncnn23)c(C)c1 | 708 | < 1 | 0.036 | > 25 | – | – | – |
| Cc1cc(C)c(Oc2cc(NC3CCN(Cc4ccc(S(C)(=O)=O)cc4)CC3)nc3ncnn23)c(C)c1 | 2550 | 2 | 0.0081 | 13 | 0.5 | 0.0103 (≈ 19.8 µM) | 1.91 |
| Cc1cc(C)c(Oc2cc(NC3CCN(Cc4ccc(S(N)(=O)=O)cc4)CC3)nc3ncnn23)c(C)c1 | 1890 | 2 | 0.027 | 22 | – | – | – |
| COC(=O)c1ccc(CN2CCC(Nc3cc(Oc4c(C)cc(C)cc4C)n4ncnc4n3)CC2)cc1 | 686 | < 1 | 0.015 | > 10 | – | – | – |
| Cc1cc(C)c(Oc2cc(NC3CCN(Cc4ccc([N+](=O)[O-])cc4)CC3)nc3ncnn23)c(C)c1 | 522 | < 1 | 0.035 | > 18 | – | – | – |
| Cc1cc(C)c(Oc2cc(NC3CCN(Cc4ccc(C(N)=O)cc4)CC3)nc3ncnn23)c(C)c1 | 1180 | < 1 | 0.021 | > 24 | – | – | – |
| CC(=O)c1ccc(CN2CCC(Nc3cc(Oc4c(C)cc(C)cc4C)n4ncnc4n3)CC2)cc1 | 2060 | < 1 | 0.0087 | > 18 | – | – | – |
| Cc1cc(C)c(Oc2cc(NC3CCN(Cc4ccc(Br)cc4)CC3)nc3ncnn23)c(C)c1 | 320 | < 1 | 0.092 | > 30 | – | – | – |
| Cc1cc(C)c(Oc2cc(NC3CCN(Cc4cccc(Cl)c4)CC3)nc3ncnn23)c(C)c1 | 1640 | < 1 | 0.012 | > 20 | – | – | – |
| Cc1cc(C)c(Oc2cc(NC3CCN(Cc4ccc(C#N)cc4)CC3)nc3ncnn23)c(C)c1 | 689 | < 1 | 0.02 | > 14 | – | – | – |
| Cc1cc(C)c(Oc2cc(NC3CCN(Cc4cccc(C#N)c4)CC3)nc3ncnn23)c(C)c1 | 1320 | < 1 | 0.019 | > 25 | – | – | – |
| Cc1cc(C)c(Oc2cc(NC3CCN(Cc4ccccc4C#N)CC3)nc3ncnn23)c(C)c1 | 356 | < 1 | 0.077 | > 27 | – | – | – |
| Cc1cc(C)c(Oc2cc(NC3CCN(Cc4ccc(F)cc4)CC3)nc3ncnn23)c(C)c1 | 424 | < 1 | 0.056 | > 24 | – | – | – |
| Cc1cc(C)c(Oc2cc(NC3CCN(Cc4cccc(F)c4)CC3)nc3ncnn23)c(C)c1 | ≥ 238 | ≤ 1 | 0.104 | ≥ 39 | – | – | – |

| SMILES | selectivity ratio [1] | selectivity ratio [2] | EC50 [3] [µM] | EC50 [4] [µM] | IC50 [5] [µM] | solubility at 2 h [6] [mg/mL] | logP [7] |
| --- | --- | --- | --- | --- | --- | --- | --- |
| Cc1cc(C)c(Oc2cc(NC3CCN(Cc4ccccc4F)CC3)nc3ncnn23)c(C)c1 | 520 | < 1 | 0.048 | > 25 | – | – | – |
| Cc1ccc(CN2CCC(Nc3cc(Oc4c(C)cc(C)cc4C)n4ncnc4n3)CC2)cc1 | 679 | < 1 | 0.072 | > 49 | – | – | – |
| Cc1cc(C)c(Oc2cc(NC3CCN(Cc4ccccc4C)CC3)nc3ncnn23)c(C)c1 | 590 | < 1 | 0.042 | > 24 | – | – | – |
| Cc1cc(C)c(Oc2cc(NC3CCN(Cc4ccc(F)cc4F)CC3)nc3ncnn23)c(C)c1 | 255 | < 1 | 0.09 | > 23 | – | – | – |
| Cc1cc(C)c(Oc2cc(NC3CCN(Cc4ccc(F)c(F)c4)CC3)nc3ncnn23)c(C)c1 | 346 | < 1 | 0.067 | > 23 | – | – | – |
| Cc1cc(C)c(Oc2cc(NC3CCN(Cc4cc(F)ccc4F)CC3)nc3ncnn23)c(C)c1 | 243 | < 1 | 0.098 | > 24 | – | – | – |
| Cc1cc(C)c(Oc2cc(NC3CCN(Cc4c(F)cccc4F)CC3)nc3ncnn23)c(C)c1 | 57 | < 1 | 0.439 | > 25 | – | – | – |
| COC(=O)c1ccc(NC(=O)CN2CCC(Nc3cc(Oc4c(C)cc(C)cc4C)n4ncnc4n3)CC2)c(Cl)c1 | 315 | < 1 | 0.277 | > 86 | – | – | – |
| Cc1cc(C)c(Oc2cc(NC3CCN(CC(=O)Nc4ccc(C(=O)O)cc4Br)CC3)nc3ncnn23)c(C)c1 | 39 | < 1 | 2.28 | > 89 | – | – | – |
| CC(C)Nc1cccnc1N1CCN(C(=O)c2cc3cc(NS(C)(=O)=O)ccc3[nH]2)CC1 [DELAVIRDINE MESYLATE] | > 67 | 1 | 0.54 | > 36 | – | – | – |
| O=c1[nH]cnc2c1ncn2[C@H]1CC[C@@H](CO)O1 [DIDANOSINE] | > 9 | – | – | – | – | – | – |
| O=C1Nc2ccc(Cl)cc2[C@@](C#CC2CC2)(C(F)(F)F)O1 [EFAVIRENZ] | – | – | 0.0063 | – | – | – | – |
| Cc1cc(C#N)cc(C)c1Oc1nc(Nc2ccc(C#N)cc2)nc(N)c1Br [ETRAVIRINE] | – | – | 0.0018 | – | – | < 0.001 | > 5 |
| Nc1ccn([C@@H]2CS[C@H](CO)O2)c(=O)n1 [LAMIVUDINE] | > 39 | – | – | – | – | – | – |
| Cc1ccnc2c1NC(=O)c1cccnc1N2C1CC1 [NEVIRAPINE] | – | – | – | ≥ 7.6 | – | – | – |
| Cc1cn([C@H]2C[C@H](N=[N+]=[N-])[C@@H](CO)O2)c(=O)[nH]c1=O [ZIDOVUDINE] | – | – | – | 0.01 | – | – | – |
